17 molecules from ChEMBL document CHEMBL1148371, “Sulfonyl-containing aldophosphamide analogues as novel anticancer prodrugs targeted against cyclophosphamide-resistant tumor cell lines” (J Med Chem, 2004) can be followed below.

For one series, the system named is V79. Kind of series: In vitro cytotoxicity against V-79 chinese hamster lung fibroblasts (3 hr drug exposure time) by clonogenic assay. The settings on record: Cricetulus griseus, V79, 3 h. It counts as functional, cell-based. The essentials: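 Subcloned V-79 cells in MEM with 10% heat-inactivated FBS were used. 500 log-phase cells per dish were seeded and left 12–15 h. Cells were exposed to drug or solvent for 3 h at 37 °C, rinsed with HBSS, and grown 5–6 days. Colonies were fixed with EtOH, stained with crystal violet and counted against solvent control. IC50 (50% loss of clonogenic survival) came from the semilog concentration–survival plot; three experiments.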

A short description of series [1]: In vivo antitumor activity against P388/0 (wild) leukemia in mice measured by increase in life span after 400 mg/kg compound administration; Toxic. The conditions noted are these: mouse. Set-up: dose 400 mg/kg. It is filed as toxicity, organism-based. The essentials: (§1)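 CD2F1 mice (24–26 g) were implanted ip with 10^6 P388/0 or P388/CPA leukemia cells on day 0. A single ip dose (100, 200 or 400 mg/kg) in saline or saline–Tween 80 was given on day 1; vehicle controls were included. Five mice were used per dose. Survival was followed for 33 days against untreated controls and reported as % increase in life span and number of long-term survivors.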

A short description of series [2]: In vivo antitumor activity against P388/CPA leukemia (resistant) in mice measured by increase in life span after 400 mg/kg compound administration; Toxic. It counts as toxicity, organism-based. Set-up: dose 400 mg/kg. The settings on record: mouse. The essentials: as §1
In series [3] the test system is P388. Nature of the series: In vivo antitumor activity against P388/0 (wild) leukemia in mice measured by increase in life span after 100 mg/kg compound administration. It is filed as functional. The settings on record: Mus musculus. The essentials: as §1
Series [4] deals with P388/CPA. Kind of series: In vivo antitumor activity against P388/CPA leukemia in mice (resistant) measured by increase in life span after 100 mg/kg compound administration. The settings on record: Mus musculus. It counts as functional. The essentials: as §1
Series [5] deals with P388/CPA. Nature of the series: In vivo antitumor activity against P388/CPA leukemia (resistant) in mice measured by increase in life span after 200 mg/kg compound administration. The settings on record: Mus musculus. It counts as functional. The essentials: as §1
A short description of series [6]: Half life period in human plasma using phosphate buffer (0.08 M). It counts as ADME, cell-free.
Series [7] in a line: Half life period in phosphate buffer (0.08 M). It is filed as ADME. The essentials: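 Prodrug was incubated in 0.08 M phosphate buffer pH 7.4 at 37 °C with shaking, mostly at 3–9 mM (0.8 or 0.3 mM for some). Incubation was stopped with 2.0 M acetate pH 5.0 plus EtOH. Parent compound was quantified by silica TLC (UV 254 nm or NBP stain) and densitometry against a zero-time control. kobs came from the ln(% remaining) versus time slope; t1/2 = 0.693/kobs.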

For series [8], the system named is P388. Kind of series: In vivo antitumor activity against P388/0 (wild) leukemia in mice measured by increase in life span after 200 mg/kg compound administration. It is filed as functional. The settings on record: Mus musculus. The essentials: as §1
The test system of series [9] is P388/CPA. Kind of series: In vivo antitumor activity against P388/CPA leukemia (resistant) in mice measured by increase in life span after 400 mg/kg compound administration. It is filed as functional. The conditions noted are these: Mus musculus. The essentials:
as §1

Series [10] deals with P388. Nature of the series: In vivo antitumor activity against P388/0 (wild) leukemia in mice measured by increase in life span after 400 mg/kg compound administration. It counts as functional. The settings on record: Mus musculus. The essentials: as §1
Series [11] is described as follows: In vivo antitumor activity against P388/0 (wild) leukemia in mice measured by increase in life span after 200 mg/kg compound administration; Toxic. It counts as toxicity, organism-based. Set-up: dose 200 mg/kg. The settings on record: mouse. The essentials: as §1
Series [12] is described as follows: Half life period in phosphate buffer (0.2 M). It is filed as ADME.
Series [13] concerns P388. Kind of series: Number of long-term (33-day) survival P388/0 (wild) leukemia mice (5) after 400 mg/kg compound administration. It is filed as functional, Mus musculus. The essentials:
as §1

Usually IC50 stands for the concentration that inhibits the measured activity by half. A low value points to higher potency. With `Cc1ccc(SCCO)cc1`, inhibition in the series with V79 was half-maximal at 69.1 µM (IC50).

In the case of `CS(=O)(=O)CCOc1ccc([N+](=O)[O-])c([N+](=O)[O-])c1`, in the series with V79, the midpoint of inhibition, the IC50, lay at 69.1 µM.

As a reminder, the ILS is how much longer treated animals lived than controls. In general, half-life refers to the time needed for the level to fall by half in the phase considered. A higher half-life goes with slow loss. Turning to `O=[N+]([O-])c1ccc(S(=O)(=O)CCOP(=O)(N(CCCl)CCCl)N(CCCl)CCCl)cc1`, the ILS entry in series [1] and in series [2] was “Toxic” throughout. For the same molecule, the ILS at 100 mg/kg with P388 [3] amounted to 100%; in the series on P388/CPA [4], 84%. In addition, the increase in life span (ILS) at 200 mg/kg with P388/CPA [5] was determined as 68%; in the series with P388 [8], 120%. The values for the half-life in [6] and in [7] were 0.37 h and 0.69 h, respectively. Moreover, it took 1.8 µM to reach half-maximal inhibition in the series with V79 (IC50).

The molecule `CSCCO` had a concentration for half-maximal inhibition (IC50) with V79 of 69.1 µM.

As for `CSCCOc1ccc([N+](=O)[O-])c([N+](=O)[O-])c1`, in the series with V79, the IC50 was 69.1 µM.

In the case of `Cc1ccc(S(=O)(=O)CCOP(=O)(NCCCl)NCCCl)cc1`, the ILS at 100 mg/kg with P388 [3] worked out at 23%; in the series with P388/CPA [4], 4%. Besides, the ILS at 400 mg/kg in the series with P388/CPA [9] stood at 36%; in the series on P388 [10], 23%. Also, the ILS at 200 mg/kg in the series with P388/CPA [5] stood at 12%; with P388 [8], 14%. Besides, the half-life in series [6] is 4.4 h; in series [7], 12.1 h. Also, the IC50 in the series on V79 worked out at 9.5 µM.

Molecule `Cc1ccc(SCCOP(N)(=O)N(CCCl)CCCl)cc1` (stereo not given) showed an IC50 in the series with V79 of 69.1 µM.

In the case of `CSCC(OP(=O)(N(CCCl)CCCl)N(CCCl)CCCl)c1ccccc1` (stereo not given), in the series on V79, the half-inhibitory concentration (IC50) was 69.1 µM.

With `O=[N+]([O-])c1ccc(S(=O)(=O)CCOP(=O)(NCCCl)NCCCl)cc1`, the ILS entry in series [1] and in series [2] was “Toxic” in each case. Besides, the ILS at 100 mg/kg with P388 [3] came out at 71%; with P388/CPA [4] it was 60%. The values for the ILS at 200 mg/kg in the series on P388/CPA [5] and in the series on P388 [8] were 92% and 138%, respectively. For the same molecule, the results for the half-life in series [6] and in series [7] were below 0.01 h and 0.08 h, respectively. In the series on V79, 2.1 µM corresponded to half-maximal inhibition (IC50).

For the molecule `O=P(O)(NCCCl)NCCCl` [PALIFOSFAMIDE], in series [11], the increase in lifespan (ILS) result is “Toxic”. The ILS at 100 mg/kg in the series with P388 [3] worked out at 92%. Also, the midpoint of inhibition in the series with V79, the IC50, lay at 60.9 µM. Moreover, the half-life in series [12] was 1 h.

With `Cc1ccc(S(=O)(=O)CCOP(N)(=O)N(CCCl)CCCl)cc1` (stereo not given), the results for the ILS at 100 mg/kg with P388 [3] and in the series with P388/CPA [4] were 20% and 28%, respectively. Besides, the ILS at 400 mg/kg in the series with P388/CPA [9] is 44%; in the series on P388 [10], 90%. Moreover, the ILS at 200 mg/kg in the series on P388/CPA [5] turned out to be 28%; in the series on P388 [8] it was 50%. In addition, the results for the half-life in series [6] and in series [7] were 4.8 h and 12.8 h, respectively. In the series on V79, this molecule came in with an IC50 of 11.5 µM.

As to `CSCCOP(=O)(N(CCCl)CCCl)N(CCCl)CCCl`, in the series on V79, the IC50 is 69.1 µM.

Consider `CS(=O)(=O)CCOP(=O)(N(CCCl)CCCl)N(CCCl)CCCl`, for which the ILS at 100 mg/kg in the series with P388 [3] amounted to 10%; in the series with P388/CPA [4], 12%. The results for the ILS at 400 mg/kg with P388/CPA [9] and in the series on P388 [10] were 60% and 30%, respectively. Moreover, the ILS at 200 mg/kg came to 28% with P388/CPA [5] and 10% in the series with P388 [8]. For the same molecule, the half-life is 1.6 h in [6] and 7.2 h in [7]. For the same molecule, the IC50 in the series on V79 was determined as 24.1 µM.

`O=[N+]([O-])c1ccc(SCCO)cc1` had an IC50 in the series on V79 of 69.1 µM.

For `O=P(NCCCl)(NCCCl)OCCS(=O)(=O)c1ccccc1`, the ILS at 100 mg/kg in the series with P388 [3] is 33%; with P388/CPA [4], 20%. For the same molecule, the ILS at 400 mg/kg in the series with P388/CPA [9] was found to be 60%; in the series with P388 [10] it was 33%. Moreover, the results for the ILS at 200 mg/kg in the series on P388/CPA [5] and with P388 [8] were 28% and 33%, respectively. Besides, the half-life in series [6] was 2.6 h; in series [7], 6.4 h. Besides, the IC50 with V79 stood at 13.9 µM.

For the molecule `CS(=O)(=O)CCOP(=O)(NCCCl)NCCCl`, the ILS at 100 mg/kg was determined as 33% in the series with P388 [3] and 20% in the series on P388/CPA [4]. Further, the increase in life span (ILS) at 400 mg/kg with P388/CPA [9] was 108%; in the series with P388 [10], 100%. For the same molecule, the ILS at 200 mg/kg worked out at 84% in the series on P388/CPA [5] and 52% in the series on P388 [8]. For the same molecule, the Number with P388 [13] worked out at 1. For the same molecule, the half-life in series [6] is 2.2 h; in series [7], 6.4 h. Also, the midpoint of inhibition with V79, the IC50, lay at 68 µM.

As for `CS(=O)(=O)CC(OP(=O)(N(CCCl)CCCl)N(CCCl)CCCl)c1ccccc1` (stereo not given), the increase in lifespan (ILS) at 100 mg/kg in the series with P388 [3] stood at 10%; in the series with P388/CPA [4], 4%. Besides, the ILS at 400 mg/kg stood at 60% in the series with P388/CPA [9] and 20% in the series with P388 [10]. In addition, the ILS at 200 mg/kg in the series on P388/CPA [5] and in the series on P388 [8] was 20% throughout. Further, the half-life in series [6] is 1 h; in [7], 1.8 h. The molecule further registered an IC50 with V79 of 15.2 µM.
